{"source": "paper PMC2808126", "about": "(Molecular cancer therapeutics, 2009)", "key": {"22Rv1-T cells [1]": {"system": "22Rv1-T cells", "experiment": "Caspase-3 fluorometric protease assay", "format": "cell-based, human"}, "22Rv1-T cells [2]": {"system": "22Rv1-T cells", "experiment": "ATP viability assay", "format": "cell-based, human", "conditions": "for cell viability response: 22Rv1-T, time course to 72 hours; for IC50: Homo sapiens, 72 h", "in_short": "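Paclitaxel-resistant 22Rv1 subline made by serial passage over about 4 months in rising paclitaxel (0-400ng/ml), then maintained in 5ng/ml paclitaxel. About 1,000 cells/well plated in 1% serum in 384-well plates. Next day, taxanes or test compound added alone, or combined with paclitaxel, for up to 72 h. ATPlite luminescence read, replicate wells averaged.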"}, "22Rv1 cells [3]": {"system": "22Rv1 cells", "experiment": "ATP viability assay", "format": "cell-based", "conditions": "Homo sapiens; for IC50: 22Rv1, 72 h, read-out: approximate IC50, cell viability (taxanes)", "in_short": "(§1)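 Lines kept in RPMI 1640 with 10% FBS, except LAPC-4 in Iscove's medium with 5% FBS. About 1,000 cells/well plated in 384-well plates in 1% serum. Test compound added next day at increasing concentrations. For 22Rv1, agents given alone or combined for 48 h, or taxanes for 72 h. Other lines treated 72 h. ATPlite luminescence read, replicate wells averaged, approximate IC50 estimated.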"}, "[4]": {"system": "MDR1 activity in 22Rv1-T cells", "experiment": "Multidrug resistance assay", "format": "cell-based, human", "conditions": "15 minutes; for fluorescent calcein retention (MDR1 efflux activity): single agent"}, "[5]": {"system": "MDR1 mRNA in 22Rv1-T cells", "experiment": "Quantitative real-time RT-PCR of MDR1", "format": "cell-based, human", "conditions": "22Rv1-T (Supplementary Fig. 3b)"}, "22Rv1-Pim1 cells [6]": {"system": "22Rv1-Pim1 cells", "experiment": "ATP viability assay", "format": "cell-based, human", "conditions": "72 hours"}, "DU145 cells": {"system": "DU145 cells", "experiment": "ATP viability assay", "format": "cell-based", "conditions": "Homo sapiens, DU-145, 72 h, read-out: approximate IC50, cell viability", "in_short": "as §1"}, "22Rv1 cells [7]": {"system": "22Rv1 cells", "experiment": "Cell cycle analysis by flow cytometry", "format": "cell-based, human", "conditions": "24 hours, untreated 60%"}, "C4-2B cells [8]": {"system": "C4-2B cells", "experiment": "ATP viability assay", "format": "cell-based", "conditions": "Homo sapiens, 72 h, read-out: approximate IC50, cell viability", "in_short": "as §1"}, "[9]": {"system": "phospho-p21^Thr145 in C4-2B cells", "experiment": "Western blot of phospho-p21 Thr145", "format": "cell-based, human", "conditions": "5 hour treatment", "in_short": "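C4-2B cells, kept in RPMI 1640 with 10% FBS, treated 5 h with increasing concentrations of test compound. Western blot probed for phospho-p21 Thr145 and total p21, with β-actin as loading control.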"}, "[10]": {"system": "phosphorylated Bad^Ser112 in 22Rv1-T cells", "experiment": "Western blot of phospho-Bad Ser112", "format": "cell-based, human", "conditions": "5 hours", "in_short": "(§2)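 Cells (22Rv1, C4-2B or the paclitaxel-resistant 22Rv1 subline) treated with increasing doses of test compound for 5 h. Lysates immunoblotted for phospho-Bad Ser112 and total Bad, with β-actin as loading control.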"}, "PC3 cells": {"system": "PC3 cells", "experiment": "ATP viability assay", "format": "cell-based", "conditions": "Homo sapiens, PC-3, 72 h, read-out: approximate IC50, cell viability", "in_short": "as §1"}, "22Rv1 cells [11]": {"system": "22Rv1 cells", "experiment": "Caspase-3 fluorometric protease assay", "format": "cell-based, human", "conditions": "22Rv1, increasing concentrations, 24 hours", "in_short": "(§3)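 Cells held overnight in 1% serum, then exposed to increasing concentrations of test compound for 24 h. Apoptosis measured as caspase-3 activity with a fluorometric protease assay kit. Activity expressed relative to untreated samples.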"}, "LNCaP cells": {"system": "LNCaP cells", "experiment": "ATP viability assay", "format": "cell-based", "conditions": "Homo sapiens, 72 h, read-out: approximate IC50, cell viability", "in_short": "as §1"}, "[12]": {"system": "phosphorylated Bad^Ser112 in 22Rv1 cells", "experiment": "Western blot of phospho-Bad Ser112", "format": "cell-based, human", "conditions": "22Rv1, increasing doses, 5 hours", "in_short": "as §2"}, "LAPC-4 cells": {"system": "LAPC-4 cells", "experiment": "ATP viability assay", "format": "cell-based", "conditions": "Homo sapiens, LAPC4, 72 h, read-out: approximate IC50, cell viability", "in_short": "as §1"}, "[13]": {"system": "p-p21^Thr145 in 22Rv1-Pim1 cells", "experiment": "Western blot of phospho-p21 Thr145", "format": "cell-based, human", "conditions": "22Rv1-Pim1, 1μM, 2 hours"}, "[14]": {"system": "phosphorylated Bad^Ser112 in C4-2B cells", "experiment": "Western blot of phospho-Bad Ser112", "format": "cell-based, human", "conditions": "increasing doses, 5 hours", "in_short": "as §2"}, "C4-2B cells [15]": {"system": "C4-2B cells", "experiment": "Cell cycle analysis by flow cytometry", "format": "cell-based, human", "conditions": "24 hours, untreated 72%"}, "[16]": {"system": "phospho-p21^Thr145 in 22Rv1 cells", "experiment": "Western blot of phospho-p21 Thr145", "format": "cell-based, human"}, "22Rv1-Pim1 cells [17]": {"system": "22Rv1-Pim1 cells", "experiment": "Caspase-3 fluorometric protease assay", "format": "cell-based", "conditions": "Homo sapiens, 22Rv1, read-out: fold induction of apoptosis (caspase-3) in 22Rv1-Pim1 compared to 22Rv1"}, "RWPE2-W99 cells": {"system": "RWPE2-W99 cells", "experiment": "ATP viability assay", "format": "cell-based", "conditions": "Homo sapiens, Keratinocyte, 72 h, read-out: approximate IC50, cell viability", "in_short": "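RWPE2-W99 kept in Keratinocyte Serum Free Medium with bovine pituitary extract and human recombinant EGF. About 1,000 cells/well plated in 384-well plates in complete medium. Test compound added next day at increasing concentrations for 72 h. Viability read by ATPlite luminescence, replicate wells averaged, approximate IC50 estimated.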"}, "C4-2B cells [18]": {"system": "C4-2B cells", "experiment": "Caspase-3 fluorometric protease assay", "format": "cell-based, human", "conditions": "increasing concentrations, 24 hours", "in_short": "as §3"}, "[19]": {"conditions": "read-out: IC50, cell viability (taxanes)"}, "[20]": {"conditions": "22Rv1, 48 h, read-out: cell viability"}}, "note": "Where two headings read alike, the source gives them in different places.", "data": [{"molecule": "CC(=O)O[C@H]1C(=O)[C@@]2(C)[C@H]([C@H](OC(=O)c3ccccc3)[C@]3(O)C[C@H](OC(=O)[C@H](O)[C@@H](NC(=O)c4ccccc4)c4ccccc4)C(C)=C1C3(C)C)[C@]1(OC(C)=O)CO[C@@H]1C[C@@H]2O", "note": "[paclitaxel]", "values": [{"measurement": "change in caspase-3 levels", "setting": "22Rv1-T cells [1]; increasing doses of paclitaxel alone, 24 hours", "result": "lack of change"}, {"measurement": "cell viability response", "setting": "22Rv1-T cells [2]; 50nM paclitaxel alone", "result": "does not respond"}, {"measurement": "IC50", "setting": "22Rv1-T cells [2]; [19]", "result": "> 0.1", "unit": "µM"}, {"measurement": "viability at 0.0025 µM", "setting": "22Rv1 cells [3]; [20]", "result": 62.6, "unit": "%"}, {"measurement": "IC50", "setting": "22Rv1 cells [3]", "result": "~0.0045", "unit": "µM"}, {"measurement": "fluorescent calcein retention (MDR1 efflux activity)", "setting": "[4]", "result": "no different from the untreated cells"}]}, {"molecule": "CN1CCC(CNc2ccc3ncc(-c4cccc(OC(F)(F)F)c4)n3n2)CC1", "note": "[SGI-1776]", "values": [{"measurement": "increase of caspase-3 activity compared to untreated cells", "setting": "22Rv1-T cells [1]; 2.5μM SGI-1776, 24 hours", "result": 1.42, "unit": "fold"}, {"measurement": "caspase-3 activity relative to untreated (100%)", "setting": "22Rv1-T cells [1]; 2.5μM SGI-1776, 24 hours, ± 3", "result": 142, "unit": "%"}, {"measurement": "increase of caspase-3 activity compared to untreated cells", "setting": "22Rv1-T cells [1]; 2.5μM SGI-1776 combined with 50nM paclitaxel, 24 hours", "result": 2.7, "unit": "fold"}, {"measurement": "caspase-3 activity relative to untreated (100%)", "setting": "22Rv1-T cells [1]; 2.5μM SGI-1776 combined with 50nM paclitaxel, 24 hours, ± 8, p<0.0001", "result": 269, "unit": "%"}, {"measurement": "MDR1 mRNA expression levels", "setting": "[5]", "result": "did not alter"}, {"measurement": "reduction in IC50 in 22Rv1-Pim1 compared to 22Rv1, cell viability", "setting": "22Rv1-Pim1 cells [6]", "result": "~3", "unit": "fold"}, {"measurement": "IC50", "setting": "DU145 cells", "result": "~8", "unit": "µM"}, {"measurement": "percentage of cells in the G1 phase", "setting": "22Rv1 cells [7]; 22Rv1, 2.5μM", "result": "70% ± 2.00"}, {"measurement": "percentage of cells in the G1 phase", "setting": "22Rv1 cells [7]; 22Rv1, 7.5μM", "result": "81% ± 1.17"}, {"measurement": "IC50", "setting": "C4-2B cells [8]", "result": "~4", "unit": "µM"}, {"measurement": "concentration of maximal inhibition of phospho-p21^Thr145", "setting": "[9]", "result": 7.5, "unit": "µM"}, {"measurement": "concentration of maximal inhibition of phosphorylated Bad^Ser112", "setting": "[10]", "result": "5 to 7.5", "unit": "µM"}, {"measurement": "IC50", "setting": "PC3 cells", "result": "~3", "unit": "µM"}, {"measurement": "cell viability response", "setting": "22Rv1-T cells [2]; 2.5μM SGI-1776 alone", "result": "minimal response"}, {"measurement": "IC50", "setting": "22Rv1-T cells [2]; read-out: approximate IC50, cell viability", "result": "~5", "unit": "µM"}, {"measurement": "caspase-3 activity levels", "setting": "22Rv1 cells [11]", "result": "dose-dependent increase"}, {"measurement": "IC50", "setting": "LNCaP cells", "result": "~5", "unit": "µM"}, {"measurement": "phosphorylated Bad^Ser112 protein levels", "setting": "[12]", "result": "dose-dependent decrease"}, {"measurement": "IC50", "setting": "LAPC-4 cells", "result": "> 10", "unit": "µM"}, {"measurement": "effect on p-p21^Thr145 abundance", "setting": "[13]", "result": "dramatic inhibition"}, {"measurement": "phosphorylated Bad^Ser112 protein levels", "setting": "[14]", "result": "dose-dependent decrease"}, {"measurement": "percentage of cells in the G1 phase", "setting": "C4-2B cells [15]; 2.5μM", "result": "81% ± 1.24"}, {"measurement": "percentage of cells in the G1 phase", "setting": "C4-2B cells [15]; 7.5μM", "result": "95% ± 0.16"}, {"measurement": "effect on p-p21^Thr145 abundance", "setting": "[16]; 22Rv1, 1μM, 2 hours", "result": "minimal, if any, effect"}, {"measurement": "concentration of maximal inhibition of phospho-p21^Thr145", "setting": "[16]; 22Rv1, 5 hour treatment", "result": 5, "unit": "µM"}, {"measurement": "concentration at which significant decrease in p-p21^Thr145 was first observed", "setting": "[16]; parental 22Rv1 (Fig. 3a)", "result": "2.5 to 5", "unit": "µM"}, {"measurement": "fold induction at 2.5 µM", "setting": "22Rv1-Pim1 cells [17]", "result": 1.6}, {"measurement": "viability at 2.5 µM", "setting": "22Rv1 cells [3]; [20]", "result": 63, "unit": "%"}, {"measurement": "IC50", "setting": "RWPE2-W99 cells", "result": "~9", "unit": "µM"}, {"measurement": "caspase-3 activity levels", "setting": "C4-2B cells [18]", "result": "dose-dependent increase"}, {"measurement": "fluorescent calcein accumulation, combination", "setting": "[4]; paclitaxel combined with SGI-1776", "result": "did not further enhance"}, {"measurement": "fluorescent calcein retention (MDR1 efflux activity)", "setting": "[4]", "result": "dose-dependent increase"}]}, {"molecule": "CC(=O)O[C@@]12CO[C@@H]1C[C@H](O)[C@@]1(C)C(=O)[C@H](O)C3=C(C)[C@@H](OC(=O)[C@H](O)[C@@H](NC(=O)OC(C)(C)C)c4ccccc4)C[C@@](O)([C@@H](OC(=O)c4ccccc4)[C@H]21)C3(C)C", "note": "[docetaxel]", "values": [{"measurement": "IC50", "setting": "22Rv1-T cells [2]; [19]", "result": "> 0.1", "unit": "µM"}, {"measurement": "IC50", "setting": "22Rv1 cells [3]", "result": "~0.0025", "unit": "µM"}]}]}
